Activity calls are given as the source filed them. The rule behind the calls is not given here.
Columns and labels:
Gamma-secretase = assay: Modulation of gamma-secretase (unknown origin) expressed in HEK293 cells harboring SCP99-Lon mutation assessed as reduction in Abeta42 production after 5 hrs by sandwich immunoassay; assay type: cell-based, Homo sapiens
In short: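 HEK293 cells incubated 5 h with a range of GSM concentrations. Aβ42 in conditioned medium quantified by MSD sandwich electrochemiluminescence immunoassay, using TAG-G2-11 and biotin-4G8 antibodies.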

[1] = molecular target: T1, Gamma-secretase (Homo sapiens) (UniProt Q96BI3+Q9NZ42+Q8WW43+P49768+Q92542+P49810); assay: Modulation of gamma-secretase (unknown origin) expressed in HEK293 cells harboring SCP99-Lon mutation assessed as ratio of total amyloid beta to amyloid beta 42 level after 5 hrs by sandwich immunoassay; assay type: cell-based
In short: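 HEK293 cells exposed 5 h to varied GSM concentrations. Conditioned medium assayed by MSD sandwich electrochemiluminescence immunoassay: Aβ42 with TAG-G2-11/biotin-4G8, total Aβ with TAG-W02/biotin-4G8. Ratio formed from total Aβ and Aβ42.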

[2] = Dissociation constant, pKa of the compound; assay type: physicochemical
[3] = molecular target: T1, Gamma-secretase (Homo sapiens); assay: Modulation of gamma-secretase (unknown origin) expressed in HEK293 cells harboring SCP99-Lon mutation assessed as reduction in amyloid beta 42 level at 10 uM by surface enhanced laser desorption/ionization mass spectrometry; assay type: cell-based
[4] = molecular target: T1, Gamma-secretase (Homo sapiens); assay: Modulation of gamma-secretase (unknown origin) expressed in HEK293 cells harboring SCP99-Lon mutation assessed as reduction in amyloid beta 40 level at 10 uM by surface enhanced laser desorption/ionization mass spectrometry; assay type: cell-based
[5] = molecular target: T1, Gamma-secretase (Homo sapiens); assay: Modulation of gamma-secretase (unknown origin) expressed in HEK293 cells harboring SCP99-Lon mutation assessed as increase in amyloid beta 38 level at 10 uM by surface enhanced laser desorption/ionization mass spectrometry; assay type: cell-based
[6] = molecular target: T1, Gamma-secretase (Homo sapiens); assay: Modulation of gamma-secretase (unknown origin) expressed in HEK293 cells harboring SCP99-Lon mutation assessed as increase in amyloid beta 37 level at 10 uM by surface enhanced laser desorption/ionization mass spectrometry; assay type: cell-based
Rattus norvegicus = assay: Reduction in amyloid beta 42 level in Sprague-Dawley rat cerebrospinal fluid at 30 mg/kg, po administered as single dose after 3 hrs by sandwich immunoassay relative to control; assay type: functional; design: scale not given: the % may be the effect or the level left
In short: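 Non-transgenic rats received a single oral 30 mg/kg dose or vehicle. CSF sampled 3 h later and Aβ42 compared against vehicle-treated animals; n = 5.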

[7] = Drug uptake in plasma of Sprague-Dawley rat at 30 mg/kg, po after 3 hrs by LC-MS/MS analysis; assay type: ADME, organism-based
In short: (§1)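 Rats given a single oral dose of 30 mg/kg. Plasma and brain collected 3 h post-dose and drug concentration measured; n = 3.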

[8] = Drug uptake in brain of Sprague-Dawley rat at 30 mg/kg, po after 3 hrs by LC-MS/MS analysis; assay type: ADME, organism-based; conditions: read-out: Drug uptake; in short: as §1
P-gp [9] = assay: Substrate activity at P-gp (unknown origin) assessed as permeability across apical to basolateral side; assay type: ADME; conditions: human, not told; read-out: permeability
P-gp [10] = assay: Substrate activity at P-gp (unknown origin) assessed as permeability across basolateral to apical side; assay type: ADME; conditions: human, not told; read-out: permeability
P-gp [11] = assay: Substrate activity at P-gp (unknown origin) assessed as efflux ratio of permeability across basolateral to apical over apical to basolateral side; assay type: ADME; conditions: human, not told

IC50 (Gamma-secretase) | Ratio [1] | Structure (SMILES) | further results
640 nM | – | COc1cc(-c2noc3c2CCCC3NCc2cc(F)cc(F)c2)ccc1-n1cnc(C)c1 (stereo in doubt; 14d) [listing 1 of 2 here] | –
12000 nM | 2 | CNC1CCCc2c(-c3ccc(-n4cnc(C)c4)c(OC)c3)noc21 (stereo not given) | pKa [2]: 8.1
250 nM | 79 | COc1cc(-c2noc3c2CCCC3N(C)Cc2ccc(F)cc2)ccc1-n1cnc(C)c1 (stereo not given) | –
110 nM | 178 | COc1cc(-c2noc3c2CCCC3c2cc(F)cc(F)c2)ccc1-n1cnc(C)c1 (stereo not given) | –
– | 575 | COc1cc(-c2noc3c2CCCC3NCc2cc(F)cc(F)c2)ccc1-n1cnc(C)c1 (stereo in doubt; 14c) [listing 1 of 2 here] | Activity [3]: Active; Activity [4]: Active; Activity [5]: Active; Activity [6]: Active
39 nM | – | COc1cc(-c2noc3c2CCCC3Nc2ccc(F)cc2)ccc1-n1cnc(C)c1 (stereo in doubt; 14a) [listing 1 of 2 here] | pKa [2]: 5.33; Activity (Rattus norvegicus): 58%; concentration at 3 h [7]: 10.4 µM; concentration at 3 h [8]: 14.3 µM; Papp A→B (P-gp [9]): 37.6 ×10⁻⁶ cm/s; Papp B→A (P-gp [10]): 60 ×10⁻⁶ cm/s; efflux ratio (P-gp [11]): 1.6
190 nM | 105 | COc1cc(-c2noc3c2CCCC3(O)c2cc(F)cc(F)c2)ccc1-n1cnc(C)c1 (stereo not given) | –
– | 28 | COc1cc(-c2noc3c2CCCC3NCc2cc(F)cc(F)c2)ccc1-n1cnc(C)c1 (stereo in doubt; 14d) [listing 2 of 2 here] | –
230 nM | – | COc1cc(-c2noc3c2CCCC3Nc2ccc(F)cc2)ccc1-n1cnc(C)c1 (stereo in doubt; 14b) [listing 1 of 2 here] | –
260 nM | 77 | COc1cc(-c2noc3c2CCCC3N[C@H](C)c2ccc(F)cc2)ccc1-n1cnc(C)c1 (stereo not given in full) | –
460 nM | 43 | COc1cc(-c2noc3c2CCCC3NCC(F)(F)F)ccc1-n1cnc(C)c1 (stereo not given) | pKa [2]: 5.42
– | 86 | COc1cc(-c2noc3c2CCCC3Nc2ccc(F)cc2)ccc1-n1cnc(C)c1 (stereo in doubt; 14b) [listing 2 of 2 here] | –
510 nM | 39 | COc1cc(-c2noc3c2CCCC3OCc2cc(F)cc(F)c2)ccc1-n1cnc(C)c1 (stereo not given) | –
130 nM | 32 | COc1cc(-c2noc3c2CCCC3NCc2ccc(F)cc2)ccc1-n1cnc(C)c1 (stereo not given) | pKa [2]: 7.08; Activity [3]: Active; Activity [4]: Active; Activity [5]: Active; Activity [6]: Active
– | 499 | COc1cc(-c2noc3c2CCCC3Nc2ccc(F)cc2)ccc1-n1cnc(C)c1 (stereo in doubt; 14a) [listing 2 of 2 here] | Activity [3]: Active; Activity [4]: Active; Activity [5]: Active; Activity [6]: Active
290 nM | 68 | COc1cc(-c2noc3c2CCCC3Oc2ccc(F)cc2)ccc1-n1cnc(C)c1 (stereo not given) | –
200 nM | 98 | COc1cc(-c2noc3c2CCCC3Oc2cc(F)cc(F)c2)ccc1-n1cnc(C)c1 (stereo not given) | –
150 nM | 102 | COc1cc(-c2noc3c2CCCC3(O)Cc2cc(F)cc(F)c2)ccc1-n1cnc(C)c1 (stereo not given) | –
310 nM | 64 | COc1cc(-c2noc3c2CCCC3NC2CCCCC2)ccc1-n1cnc(C)c1 (stereo not given) | pKa [2]: 8.42
29 nM | – | COc1cc(-c2noc3c2CCCC3NCc2cc(F)cc(F)c2)ccc1-n1cnc(C)c1 (stereo in doubt; 14c) [listing 2 of 2 here] | concentration at 3 h [7]: 6.01 µM; concentration at 3 h [8]: 2.19 µM; Papp A→B (P-gp [9]): 6.8 ×10⁻⁶ cm/s; Papp B→A (P-gp [10]): 46.2 ×10⁻⁶ cm/s; efflux ratio (P-gp [11]): 6.8

From ChEMBL document CHEMBL4130517, “Discovery of a Tetrahydrobenzisoxazole Series of γ-Secretase Modulators” (ACS Med Chem Lett, 2017)
